Article PMC11451551 (Science Advances, 2024)

Tests used:
[1] = test system: circulating platelets in SCID/bg mice; assay: Assessment of platelet levels in mice; assay type: in vivo, mouse; settings: single dose: 9 0.1 mg/kg iv, 10 0.6 mg/kg iv, navitoclax 50 mg/kg oral
How it was run: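 Female SCID/bg mice were randomised (15 per group) and given one dose of vehicle or test compound, intravenously or by oral gavage. At 6, 72 and 168 h, five mice per group were bled from the retro-orbital plexus under sevoflurane into heparinised vials and then euthanised without recovery. Platelets were counted on an automated haematology analyser; results are group means with SEM.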

anesthetized beagle dogs = assay: in vivo; assay type: in vivo, dog; settings: for effect on cardiovascular parameters / effect on platelets: iv bolus
Molt-4 cells = assay: Cell viability assay; assay type: cell-based, human
How it was run: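 Molt-4 or RS4;11 leukaemia cells were plated at 50,000 per well in medium with 10% human serum. They were exposed 48 h to a threefold dilution series of test compound, 5 to 0.020 μM, each concentration in duplicate on at least three occasions. Viable cells were read by CellTiter-Glo luminescence, and EC50 was taken from a sigmoidal fit.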

[2] = test system: digitonin-permeabilized Molt-4 cells; assay: Permeabilized cell JC-1 assay; assay type: cell-based, human
How it was run: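 Molt-4 cells were washed into DTEB buffer (trehalose, KCl, EDTA/EGTA, 0.1% BSA, succinate, 10 mM Hepes-KOH pH 7.5) containing 2 μM JC-1, 0.01% digitonin, 10 mM β-mercaptoethanol and oligomycin (20 μg/ml). After 10 min at room temperature they were diluted with an equal volume of buffer and test compound was added. DMSO was the negative control; FCCP 10 μM final defined 100% depolarization. Fluorescence at 590 nm was read every 10 min, 37°C, 1–3 h. EC50 from % depolarization.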

in vivo = assay type: in vivo, dog; settings: male, beagle, dog, in vivo, 0.3 mg/kg
H1650 tumors = assay: H1650 xenograft efficacy in SCID/bg mice; assay type: in vivo, mouse
How it was run: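 H1650 or PC-9 NSCLC cells (RPMI 1640, 10% heat-inactivated FBS, ≤5 passages, mycoplasma-free) were injected subcutaneously at 5×10^6 cells into the right flank of 8-week-old female SCID/bg mice (~22 g). Docetaxel was given 7.5 mg/kg iv QDx1 and conjugates intraperitoneally. In the single-dose study (H1650 only), tumours were ~200 mm³ and treatment began on day 9, QDx1. In the other study, treatment began on day 10, Q7D×2. Volumes are means of eight tumours.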

Compound: CNCCOC12CC3(C)CC(C)(CC(Cn4ncc(-c5ccc(N6CCc7cccc(C(=O)Nc8nc9ccccc9s8)c7C6)nc5C(=O)O)c4C)(C3)C1)C2 [compound 9]
- effect on platelets at 6 hours [1]: severe thrombocytopenia
- effect on cardiovascular parameters (anesthetized beagle dogs): marked changes in cardiovascular parameters
- effect on platelets (anesthetized beagle dogs): expected thrombocytopenia
- EC50 (Molt-4 cells; read-out: Molt-4 cell EC50, 10% human serum, 48 h): 8 nM
- Permeabilized Molt-4 EC50 [2]: subnanomolar

Compound: Cc1c(-c2ccc(N3CCc4cccc(C(=O)Nc5nc6ccccc6s5)c4C3)nc2C(=O)O)cnn1CC12CC3(C)CC(C)(C1)CC(OCCNCCS(=O)(=O)O)(C3)C2 [compound 10]
- effect on platelets at 6 hours [1]: no significant reduction of platelet number
- effect on cardiovascular parameters (anesthetized beagle dogs): only minimal to moderate effects on cardiovascular parameters
- effect on platelets (anesthetized beagle dogs): no decrease in platelets
- loss of Molt-4 activity relative to 9 (Molt-4 cells): over 30 fold
- Permeabilized Molt-4 EC50 [2]: subnanomolar

Compound: Cc1c(-c2ccc(N3CCc4cccc(C(=O)Nc5nc6ccccc6s5)c4C3)nc2C(=O)O)cnn1CC12CC3(C)CC(C)(C1)CC(OCCNCC[C@H](O)CO)(C3)C2 [compound 11]
- effect on cardiovascular function (anesthetized beagle dogs; 0.3 mg/kg per minute): cardiovascular collapse in both animals
- effect on cardiovascular function (anesthetized beagle dogs; 0.01 and 0.1 mg/kg per minute): no impact on blood pressure or other indices of cardiovascular function
- plasma concentration without impact on cardiovascular function (anesthetized beagle dogs; infusion 0.01 and 0.1 mg/kg per minute): ≤ 447 ng/mL
- estimated cardiovascular TI (dog tolerated plasma level vs free 11 in monkeys) (anesthetized beagle dogs; male, beagle, dog, in vivo): > 65 fold
- Cmax (in vivo): 1020 ng/mL

Compound: CC(=O)O[C@@]12CO[C@@H]1C[C@H](O)[C@@]1(C)C(=O)[C@H](O)C3=C(C)[C@@H](OC(=O)[C@H](O)[C@@H](NC(=O)OC(C)(C)C)c4ccccc4)C[C@@](O)([C@@H](OC(=O)c4ccccc4)[C@H]21)C3(C)C [docetaxel]
- tumor growth inhibition (TGI) (H1650 tumors; 7.5 mg/kg iv QDx1, alone (single-dose ADC study)): 81%
- time by which all tumors were relapsed (H1650 tumors; single agent): ≤ 46 days

Compound: CC1(C)CCC(c2ccc(Cl)cc2)=C(CN2CCN(c3ccc(C(=O)NS(=O)(=O)c4ccc(N[C@H](CCN5CCOCC5)CSc5ccccc5)c(S(=O)(=O)C(F)(F)F)c4)cc3)CC2)C1 [navitoclax, reference compound]
- effect on platelets at 6 hours [1]: severe thrombocytopenia
